Where only a bound is given, the exact number is not on record here.

The target in one test is T1, P2X purinoceptor 7 (Homo sapiens) (UniProt Q99572).
T1 sequence (whole entry): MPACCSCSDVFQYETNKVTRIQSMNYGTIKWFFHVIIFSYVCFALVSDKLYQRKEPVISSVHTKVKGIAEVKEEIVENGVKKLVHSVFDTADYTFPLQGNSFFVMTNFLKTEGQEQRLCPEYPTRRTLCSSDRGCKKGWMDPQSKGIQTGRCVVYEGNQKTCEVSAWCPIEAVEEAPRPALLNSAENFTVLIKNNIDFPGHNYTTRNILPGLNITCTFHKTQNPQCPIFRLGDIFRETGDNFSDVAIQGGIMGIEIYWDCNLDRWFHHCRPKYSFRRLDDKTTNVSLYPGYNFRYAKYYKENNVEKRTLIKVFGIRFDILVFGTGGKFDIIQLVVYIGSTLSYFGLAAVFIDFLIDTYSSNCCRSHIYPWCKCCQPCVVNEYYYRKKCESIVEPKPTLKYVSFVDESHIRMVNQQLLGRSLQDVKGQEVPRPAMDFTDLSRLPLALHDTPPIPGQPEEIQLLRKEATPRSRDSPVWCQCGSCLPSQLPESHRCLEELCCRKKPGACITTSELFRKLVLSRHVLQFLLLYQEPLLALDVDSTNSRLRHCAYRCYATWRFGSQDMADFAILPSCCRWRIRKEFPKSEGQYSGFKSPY
The test is described as follows: Antagonist activity at human P2X7 receptor expressed in HEK293 cells assessed as inhibition of BzATP-induced ethidium bromide uptake at 20 uM after 2 hrs by fluorescence analysis. The format is functional, cell-based.
Settings: not given
Broadly, the inhibition is the change of the read-out against control, counted positive when it falls. As for `O=C(Cc1ccncc1)NNc1c(Cl)cncc1Cl`, the inhibition was less than 20%.

The target in a further test is T1, P2X purinoceptor 7 (Homo sapiens). The test is described as follows: Antagonist activity at human P2X7 receptor expressed in HEK293 cells assessed as inhibition of BzATP-induced ethidium bromide uptake at 10 uM after 2 hrs by fluorescence analysis.
Settings: not given
As to `O=C(CCc1ccccc1)NNc1c(F)cncc1F`, the inhibition is less than 20%.
Still for that read-out and setting: the result for `O=C(CCc1ccc(O)cc1)NNc1c(Cl)cncc1Cl` reads less than 20%.
Still for that read-out and setting: the result for `O=C(NCc1ccccc1)NNc1c(Cl)cncc1Cl` reads less than 20%.
On the same count and under the same terms, the result for `O=C(NNc1c(Cl)cncc1Cl)c1ccccc1` reads less than 20%; that for `O=C(CCc1ccccc1)Nc1c(Cl)cncc1Cl`, less than 20%; that for `O=C(CCc1ccccc1)NNc1ccncc1`, less than 20%.
In the case of `O=C(/C=C/c1ccccc1)NNc1c(Cl)cncc1Cl`, the inhibition is less than 20%.
Still for that read-out and setting: the value for `O=C(NNc1c(Cl)cncc1Cl)c1cc2ccccc2[nH]1` was less than 20%; that for `O=C(Cc1ccc2ccccc2c1)NNc1c(Cl)cncc1Cl` was less than 20%.
Still for that read-out and setting: the value for `O=C(NNc1c(Cl)cncc1Cl)C1CC2C=CC1C2` (configuration not stated) was less than 20%; that for `O=C(CCc1ccccc1)NNc1cc(Cl)nc(Cl)c1` was less than 20%; that for `Clc1cncc(Cl)c1NNCCCc1ccccc1` was less than 20%.
`O=C(CCc1ccccc1)NNc1c(F)cccc1F`: the inhibition was less than 20%.
Consider `O=C(Cc1cccc2ccccc12)NNc1c(Cl)cncc1Cl`, for which the inhibition is less than 20%.
The same measure, in the same setting: the value for `CN(Nc1c(Cl)cncc1Cl)C(=O)CCc1ccccc1` was less than 20%.

The next test addresses T2, P2X purinoceptor 7 (Homo sapiens, UniProt Q99572).
T2 sequence (Q99572 whole entry): T1 sequence (whole entry)
The test is described as follows: Antagonist activity at human P2X7 receptor expressed in HEK293 cells assessed as inhibition of BzATP-induced ethidium bromide uptake after 2 hrs by fluorescence analysis. The format is functional, cell-based.
Settings: not given
What is called IC50 is the concentration needed to halve the response being measured. On to `O=C(CCCCc1ccccc1)NNc1c(Cl)cncc1Cl`, for which the concentration for half-maximal inhibition (IC50) turned out to be 1200 nM.
The same measure, in the same setting: the value for `O=C(Cc1ccc(Cl)cc1Cl)NNc1c(Cl)cncc1Cl` was 2500 nM; that for `O=C(NNc1c(Cl)cncc1Cl)C12CC3CC(CC1C3)C2` was 1400 nM; that for `O=C(NNc1c(Cl)cncc1Cl)C1C2CC3CC(C2)C(Br)C1C3` (configuration not stated) was 4.9 nM.
Consider `O=C(Cc1ccc(Cl)cc1)NNc1c(Cl)cncc1Cl`, for which the IC50 turned out to be 620 nM.
Still for that read-out and setting: the result for `CC12CC3CC(C)(C1)CC(C(=O)NNc1c(Cl)cncc1Cl)(C3)C2` reads 13 nM; that for `O=C(CCc1ccccc1)NNc1c(Cl)cccc1Cl`, 1400 nM.
Still for that read-out and setting: the value for `O=C(CCc1ccccc1)NNc1c(Cl)cncc1Cl` was 650 nM.
On the same count and under the same terms, the value for `O=C(CC1C2CC3CC(C2)CC1C3)NNc1c(Cl)cncc1Cl` (configuration not stated) was 340 nM; that for `Cc1ccc(CCC(=O)NNc2c(Cl)cncc2Cl)cc1` was 1400 nM.
Turning to `COc1ccc(CCC(=O)NNc2c(Cl)cncc2Cl)cc1`, the IC50 was found to be 1500 nM.
In the case of `O=C(CCc1ccc(Cl)cc1)NNc1c(Cl)cncc1Cl`, the IC50 worked out at 1100 nM.
Same read-out and setting: the value for `O=C(NNc1c(Cl)cncc1Cl)C1Cc2ccccc2C1` was 4200 nM; that for `O=C(CCCC1CCCCC1)NNc1c(Cl)cncc1Cl` was 360 nM.
As for `O=C(CCCCCCc1ccccc1)NNc1c(Cl)cncc1Cl`, the half-inhibitory concentration (IC50) was 950 nM.
Same read-out and setting: the result for `Cc1cccc(C)c1NNC(=O)CCc1ccccc1` reads 900 nM.
On the same count and under the same terms, the value for `O=C(CCCCCc1ccccc1)NNc1c(Cl)cncc1Cl` was 1900 nM.
Same read-out and setting: the result for `O=C(NNc1c(Cl)cncc1Cl)OCc1ccccc1` reads 370 nM; that for `O=C(CCC1CCCCC1)NNc1c(Cl)cncc1Cl`, 130 nM.
Regarding `O=C(CCC1CCCC1)NNc1c(Cl)cncc1Cl`, the IC50 amounted to 380 nM.
Still for that read-out and setting: the value for `O=C(CC1CCCCC1)NNc1c(Cl)cncc1Cl` was 730 nM; that for `O=C(CCCc1ccccc1)NNc1c(Cl)cncc1Cl` was 770 nM.
Still for that read-out and setting: the value for `O=C(NNc1c(Cl)cncc1Cl)C1Cc2ccccc21` (racemic) was 320 nM; that for `O=C(NNc1c(Cl)cncc1Cl)C1CC2CCC1C2` (configuration not stated) was 2800 nM; that for `O=C(Cc1ccccc1)NNc1c(Cl)cncc1Cl` was 1100 nM.
Still for that read-out and setting: the result for `O=C(CC1CC2CCC1C2)NNc1c(Cl)cncc1Cl` (configuration not stated) reads 210 nM; that for `O=C(NNc1c(Cl)cncc1Cl)C1C2CC3CC(C2)CC1C3` (configuration not stated), 77 nM; that for `O=C(CCc1ccc(F)cc1)NNc1c(Cl)cncc1Cl`, 900 nM.
`O=C(NNc1c(Cl)cncc1Cl)C1CCc2ccccc2C1` (racemic): the IC50 worked out at 1100 nM.
As for `CN([C@@H](Cc1ccc(OS(=O)(=O)c2cccc3cnccc23)cc1)C(=O)N1CCN(c2ccccc2)CC1)S(=O)(=O)c1cccc2cnccc12`, the half-inhibitory concentration (IC50) amounted to 280 nM.
As to `O=C(CC1CCCCCC1)NNc1c(Cl)cncc1Cl`, the IC50 is 200 nM.
On the same count and under the same terms, the value for `O=C(CCc1cccc2ccccc12)NNc1c(Cl)cncc1Cl` was 1200 nM.

For a further test, the target named is T2, P2X purinoceptor 7. The test is described as follows: Antagonist activity at human P2X7 receptor in human THP1 cells assessed as inhibition of BzATP-induced IL-1beta release pretreated for 30 mins before bzATP challenge measured after 30 mins by ELISA.
Settings: not given
With `O=C(NNc1c(Cl)cncc1Cl)C1C2CC3CC(C2)C(Br)C1C3` (configuration not stated), the half-maximal inhibitory concentration (IC50) came to 1.3 nM.
Still for that read-out and setting: the result for `CC12CC3CC(C)(C1)CC(C(=O)NNc1c(Cl)cncc1Cl)(C3)C2` reads 9.2 nM.
Same read-out and setting: the value for `O=C(CCc1ccccc1)NNc1c(Cl)cncc1Cl` was 320 nM; that for `O=C(CCC1CCCCC1)NNc1c(Cl)cncc1Cl` was 56 nM; that for `O=C(NNc1c(Cl)cncc1Cl)C1C2CC3CC(C2)CC1C3` (configuration not stated) was 130 nM.
Same read-out and setting: the result for `CN([C@@H](Cc1ccc(OS(=O)(=O)c2cccc3cnccc23)cc1)C(=O)N1CCN(c2ccccc2)CC1)S(=O)(=O)c1cccc2cnccc12` reads 120 nM.
As to `O=C(CC1CCCCCC1)NNc1c(Cl)cncc1Cl`, the half-inhibitory concentration (IC50) came to 42 nM.

For a further test, the target named is T3, P2X purinoceptor 1 (Mus musculus) (UniProt P51576).
T3 sequence (whole entry): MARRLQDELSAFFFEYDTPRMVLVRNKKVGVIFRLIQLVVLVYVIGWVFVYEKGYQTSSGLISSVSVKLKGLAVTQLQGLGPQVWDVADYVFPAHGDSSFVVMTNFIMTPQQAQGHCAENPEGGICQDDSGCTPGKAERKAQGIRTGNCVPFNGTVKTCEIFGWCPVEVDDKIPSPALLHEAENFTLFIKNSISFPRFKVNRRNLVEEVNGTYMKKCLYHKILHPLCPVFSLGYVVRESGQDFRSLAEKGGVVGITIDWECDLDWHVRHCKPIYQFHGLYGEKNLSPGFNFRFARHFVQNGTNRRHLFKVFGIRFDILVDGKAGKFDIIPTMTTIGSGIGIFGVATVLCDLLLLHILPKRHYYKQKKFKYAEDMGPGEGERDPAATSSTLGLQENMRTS
Put plainly: Antagonist activity at mouse P2X1 receptor expressed in Xenopus oocytes assessed as reduction in ATP-induced ion current at 10 uM. More on the design: scale not given: the % may be the effect or the level left. The format is functional, cell-based. The settings on record: Oocyte. The method in brief: (§1)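 Two-electrode voltage clamp on Xenopus oocytes made to express the receptor by microinjection of capped cRNA. Currents were evoked by 2 μM ATP, and the test compound was given at 10 μM. The read-out is the percent reduction of the ATP-induced ion current.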
Take `CC12CC3CC(C)(C1)CC(C(=O)NNc1c(Cl)cncc1Cl)(C3)C2`: the Activity was 10%.

In the next test the target is T4, P2X purinoceptor 3 (Homo sapiens) (UniProt P56373).
T4 sequence (whole entry): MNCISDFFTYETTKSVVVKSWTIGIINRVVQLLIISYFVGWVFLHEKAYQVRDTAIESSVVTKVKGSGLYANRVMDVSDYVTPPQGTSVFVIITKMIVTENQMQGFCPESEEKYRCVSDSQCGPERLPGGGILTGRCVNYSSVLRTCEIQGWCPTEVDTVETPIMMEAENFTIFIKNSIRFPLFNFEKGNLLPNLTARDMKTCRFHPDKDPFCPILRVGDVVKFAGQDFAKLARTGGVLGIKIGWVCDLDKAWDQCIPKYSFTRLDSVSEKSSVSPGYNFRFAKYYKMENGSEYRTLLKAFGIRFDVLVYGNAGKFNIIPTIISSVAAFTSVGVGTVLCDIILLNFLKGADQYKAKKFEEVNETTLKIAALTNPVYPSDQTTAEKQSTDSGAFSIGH
Put plainly: Antagonist activity at human P2X3 receptor expressed in Xenopus oocytes assessed as reduction in ATP-induced ion current at 10 uM. It counts as functional, cell-based. Also on record: scale not given: the % may be the effect or the level left. The conditions noted are these: Oocyte. The method in brief:
as §1
For the molecule `CC12CC3CC(C)(C1)CC(C(=O)NNc1c(Cl)cncc1Cl)(C3)C2`, the Activity was 10%.
